Experimental data from ChEMBL document CHEMBL1268843, “Synthesis, NMR characterization and divergent biological actions of 2'-hydroxy-ceramide/dihydroceramide stereoisomers in MCF7 cells” (Bioorg Med Chem, 2010).
pIC50: −log10 of the molar value.

Legend:
[1] = tested on: MCF7; experiment: Metabolic stability in human MCF7 cells assessed as C24-ceramide levels at 20 uM after 24 hrs by LC-MS/MS analysis relative to control; assay type: ADME, cell-based; details: mcf7, 24 h
Summary of the method: (§1)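 MCF7 cells grown in parallel with proliferation sets, treated with compound in ethanol (<0.1%) for 24 h (or time course at 10 μM); Bligh & Dyer lipid extracts analysed by LC-MS/MS on triple quadrupole in positive-ion MRM; quantified against spiked-matrix calibration curves with internal standard, linear regression; levels normalized to phospholipid (pmol/nmol Pi), compared with control cells.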

[2] = tested on: MCF7; experiment: Metabolic stability in human MCF7 cells assessed as C18-ceramide levels at 20 uM after 24 hrs by LC-MS/MS analysis relative to control; assay type: ADME, cell-based; details: mcf7, 24 h; summary of the method: as §1
[3] = tested on: MCF7; experiment: Metabolic stability in human MCF7 cells assessed as cellular ceramide levels at up to 25 uM after 24 hrs by LC-MS/MS analysis; assay type: ADME, cell-based; details: mcf7, 24 h; summary of the method: as §1
[4] = tested on: MCF7; experiment: Metabolic stability in human MCF7 cells assessed as C14-ceramide levels at 20 uM after 24 hrs by LC-MS/MS analysis relative to control; assay type: ADME, cell-based; details: mcf7, 24 h; summary of the method: as §1
[5] = tested on: MCF7; experiment: Metabolic stability in human MCF7 cells assessed as C16-ceramide levels at 20 uM after 24 hrs by LC-MS/MS analysis relative to control; assay type: ADME, cell-based; details: mcf7, 24 h; summary of the method: as §1
[6] = tested on: MCF7; experiment: Metabolic stability in human MCF7 cells assessed as cellular ceramide levels at 10 uM after up to 30 hrs by LC-MS/MS analysis; assay type: ADME, cell-based; details: mcf7, 30 h; summary of the method: as §1
[7] = tested on: MCF7; experiment: Metabolic stability in human MCF7 cells assessed as C24:1-ceramide levels at 20 uM after 24 hrs by LC-MS/MS analysis relative to control; assay type: ADME, cell-based; details: mcf7, 24 h; summary of the method: as §1
[8] = tested on: MCF7; experiment: Metabolic stability in human MCF7 cells assessed as endogenous 2-OH-ceramide levels at 2.5 to 20 uM after 24 hrs by LC-MS/MS analysis; assay type: ADME, cell-based; details: mcf7, 24 h; summary of the method: as §1
[9] = tested on: MCF7; experiment: Metabolic stability in human MCF7 cells assessed as cellular sphingosine levels at up to 25 uM after 24 hrs by LC-MS/MS analysis; assay type: ADME, cell-based; details: mcf7, 24 h; summary of the method: as §1
[10] = tested on: MCF7; experiment: Metabolic stability in human MCF7 cells assessed as cellular C16-dihydroceramide levels after 24 hrs by LC-MS/MS analysis; assay type: ADME, cell-based; details: mcf7, 24 h; summary of the method: as §1
[11] = tested on: MCF7; experiment: Metabolic stability in human MCF7 cells assessed as cellular dihydrsphingosine levels at 40 uM after 24 hrs by LC-MS/MS analysis relative to control; assay type: ADME, cell-based; details: mcf7, 24 h; summary of the method: as §1
[12] = tested on: MCF7; experiment: Metabolic stability in human MCF7 cells assessed as cellular dihydroceramide levels at up to 10 uM after 24 hrs by LC-MS/MS analysis; assay type: ADME, cell-based; details: mcf7, 24 h; summary of the method: as §1
[13] = tested on: MCF7; experiment: Antiproliferative activity against human MCF7 cells after 24 hrs by trypan blue exclusion assay; assay type: functional, cell-based; details: MCF7, 24 h
[14] = tested on: MCF7; experiment: Metabolic stability in human MCF7 cells assessed as cellular dihydroceramide levels at 40 uM after 24 hrs by LC-MS/MS analysis; assay type: ADME, cell-based; details: mcf7, 24 h; summary of the method: as §1
[15] = tested on: MCF7; experiment: Antiproliferative activity against human MCF7 cells assessed as inhibition of cell growth at 10 uM after 24 hrs by trypan blue exclusion assay; assay type: functional, cell-based
[16] = tested on: MCF7; experiment: Metabolic stability in human MCF7 cells assessed as cellular dihydroceramide levels at up to 5 uM after 24 hrs by LC-MS/MS analysis; assay type: ADME, cell-based; details: mcf7, 24 h; summary of the method: as §1
[17] = tested on: MCF7; experiment: Metabolic stability in human MCF7 cells assessed as C18-ceramide levels at 10 uM after 24 hrs by LC-MS/MS analysis relative to control; assay type: ADME, cell-based; details: mcf7, 24 h; summary of the method: as §1
[18] = tested on: MCF7; experiment: Metabolic stability in human MCF7 cells assessed as ceramide species levels at up to 5 uM after 24 hrs by LC-MS/MS analysis; assay type: ADME, cell-based; details: mcf7, 24 h; summary of the method: as §1
[19] = tested on: MCF7; experiment: Metabolic stability in human MCF7 cells assessed as endogenous sphingosine levels at 10 uM after 24 hrs by LC-MS/MS analysis; assay type: ADME, cell-based; details: mcf7, 24 h; summary of the method: as §1
[20] = tested on: MCF7; experiment: Metabolic stability in human MCF7 cells assessed as C14-ceramide levels at 10 uM after 24 hrs by LC-MS/MS analysis relative to control; assay type: ADME, cell-based; details: mcf7, 24 h; summary of the method: as §1
[21] = tested on: MCF7; experiment: Metabolic stability in human MCF7 cells assessed as C16-ceramide levels at 10 uM after 24 hrs by LC-MS/MS analysis relative to control; assay type: ADME, cell-based; details: mcf7, 24 h; summary of the method: as §1

SMILES	fold change (FC) [1]	fold change (FC) [2]	Stability [3]	fold change (FC) [4]	fold change (FC) [5]	Stability [6]	fold change (FC) [7]	Stability [8]	Stability [9]	fold change (FC) [10]	fold change (FC) [11]	Stability [12]	pIC50 [13]	fold change (FC) [14]	Stability [11]	other results
CCCCCCCCCCCCC/C=C/[C@@H](O)[C@H](CO)NC(=O)[C@@H](O)CCCC	2	30	Stable	20	7	Stable	4	Stable	Stable							
CCCCCCCCCCCCCCC[C@@H](O)[C@H](CO)NC(=O)CCCCC										13	5	Stable	4.42	7		Stability [15]: Stable
CCCCCCCCCCCCC/C=C/[C@@H](O)[C@H](CO)NC(=O)CCCCC	0.2	80		40	20		5						4.92			
CCCCCCCCCCCCCCC[C@@H](O)[C@H](CO)NC(=O)[C@H](O)CCCC												Stable	5.10		Stable	Stability [10]: Stable; Stability [16]: Stable
CCCCCCCCCCCCCCC[C@@H](O)[C@H](CO)NC(=O)[C@@H](O)CCCC										25	16	Stable	4.92	19	Unstable	
CCCCCCCCCCCCC/C=C/[C@@H](O)[C@H](CO)NC(=O)[C@H](O)CCCC			Stable			Stable		Stable	Stable							fold change (FC) [17]: 5; Stability [18]: Stable; Stability [19]: Stable; fold change (FC) [20]: 3; fold change (FC) [21]: 1.7
